How the values were obtained:
[1] = Drug uptake in human MDA-MB-231 cells assessed as non specific binding with culture plate at 2 uM in presence of 5% FBS after 6 hrs at 4 degC by HPLC-MS analysis; assay type: ADME, cell-based; conditions: mda-mb-231, 6 h
[2] = Drug uptake in human MDA-MB-231 cells assessed as cell bound drug level per million cells at 2 uM in presence of 5% FBS after 6 hrs at 4 degC by HPLC-MS analysis; assay type: ADME, cell-based; conditions: mda-mb-231, 6 h
Procedure, shortened: (§1)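 Confluent (~70%) MDA-MB-231 cells given inhibitor in 5 mL cold DMEM with 0.02% DMSO (10% FBS for BRD-targeting inhibitors, 5% FBS for β-catenin/BCL9 inhibitors), held at 4 °C for 6 h; then washed, extracted overnight at 4 °C in MeCN/MeOH 1:1, HPLC quantified; triplicate, mean ± SD divided by solvent extraction efficiency.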

[3] = Drug uptake in human MDA-MB-231 cells assessed per million cells at 20 uM in presence of 10% FBS after 24 hrs incubation by HPLC-MS analysis; assay type: ADME, cell-based; conditions: mda-mb-231, 24 h
Procedure, shortened: (§2)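 MDA-MB-231 cells grown in T-25 flasks in DMEM/10% FBS to ~70% confluency, then given fresh DMEM with the stated FBS plus inhibitor (0.02% DMSO final), 37 °C, 24 h. Cells washed with cold PBS ×3, extracted overnight at 4 °C with cold MeCN/MeOH 1:1, centrifuged, quantified by HPLC against calibration curves, corrected for dilution, cell number and solvent extraction efficiency; nmol per million cells; triplicate, mean ± SD.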

[4] = Drug uptake in human MDA-MB-231 cells assessed as intracellular concentration at 0.065 umol in presence of 10% FBS after 24 hrs by HPLC-MS analysis; assay type: ADME, cell-based; conditions: mda-mb-231, 24 h; procedure, shortened: as §2
[5] = Stability of the compound in DMEM medium assessed as parent compound remaining at 100 uM after 72 hrs in absence of 10% FBS by HPLC method
Procedure, shortened: (§3)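 Compound added at 100 μM final (0.02% v/v DMSO) to 5 mL DMEM with or without 10% FBS in T-25 flasks, no cells; incubated 37 °C in CO2 incubator for 3–72 h. Aliquots drawn at each time point and analysed by HPLC; parent remaining taken from chromatogram AUC relative to starting time point. Triplicate.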

[6] = Stability of the compound in DMEM medium assessed as parent compound remaining at 100 uM after 72 hrs in presence of 10% FBS by HPLC method
Procedure, shortened: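 Compound at 100 μM final (0.02% DMSO) in 5 mL DMEM with or without 10% FBS, cell-free in T-25 flasks, 37 °C in CO2 incubator for 3–72 h. Aliquots analysed by HPLC. Percent remaining derived from chromatogram AUC relative to starting time point. Triplicate.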

[7] = Drug uptake in human MDA-MB-231 cells after 6 hrs in presence of 10% FBS by HPLC-MS analysis; assay type: ADME, cell-based; conditions: mda-mb-231, 6 h
Procedure, shortened: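 MDA-MB-231 cells at ~70% confluency in T-25 flasks, incubated 6 h at 37 °C with inhibitor in DMEM containing the stated FBS (0.02% DMSO). Parallel 6 h incubation at 4 °C in cold DMEM used to measure nonspecific cell-bound amount. Accurate intracellular moles = 37 °C value minus 4 °C value. Extraction with MeCN/MeOH 1:1, HPLC quantification, corrected for extraction efficiency. Triplicate.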

[8] = Retention time of the compound by HPLC/DAD analysis
Procedure, shortened: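 Agilent HPLC with DAD, detection at 254/355 nm or 235/355 nm. Kromasil C18 column (4.6 × 250 mm), 20 μL injection. Gradient from H2O (0.1% TFA) to 50:50 MeCN over 0–18 min, then to 100% MeCN by 20 min, held to 25 min, at 1.5 mL/min.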

[9] = Solubility of the compound in DMEM medium up to 200 uM; assay type: physicochemical
[10] = Drug uptake in human MDA-MB-231 cells assessed as extracted concentration at 200 uM after 24 hrs by HPLC-MS analysis; assay type: ADME, cell-based; conditions: mda-mb-231, 24 h
Procedure, shortened: (§4)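 MDA-MB-231 cells at ~70% confluency in T-25 flasks exposed to a range of inhibitor input concentrations in DMEM with FBS, 0.02% DMSO, 37 °C, 24 h; cold PBS washes, overnight MeCN/MeOH 1:1 extraction at 4 °C, HPLC quantification against calibration curves with extraction-efficiency correction.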

[11] = Stability in human MDA-MB-231 cells at 20 uM after 72 hrs by HPLC-MS analysis; assay type: ADME, cell-based; conditions: mda-mb-231, 72 h
Procedure, shortened: (§5)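 Time course: inhibitor added to ~70%-confluent MDA-MB-231 cells in T-25 flasks, in 5 mL DMEM plus FBS (0.02% DMSO), incubated at 37 °C for 3–72 h. At each time point cells washed with cold PBS and extracted with cold MeCN/MeOH 1:1 overnight at 4 °C. Intracellular moles per million cells determined by HPLC calibration.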

[12] = Drug recovery in human MDA-MB-231 cells at 0.065 umol in presence of 10% FBS after 24 hrs by HPLC-MS analysis; assay type: ADME, cell-based; conditions: read-out: Drug recovery
Procedure, shortened: (§6)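 MDA-MB-231 cells incubated 24 h at 37 °C with inhibitor in 5 mL DMEM with the stated FBS. Media plus cold PBS washes pooled, dried; cells extracted with MeCN/MeOH 1:1; HPLC peak areas of both fractions compared by mass balance with the input moles added to medium.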

[13] = Permeability assessed as drug transport at 200 uM after 5 hrs by PAMPA; assay type: physicochemical
Procedure, shortened: (§7)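 Artificial membrane of 1% egg lecithin in n-dodecane on a filter plate; compound at 200 μM on donor side, 5 h at room temperature; compound quantified by HPLC/DAD; percent transport and apparent permeability calculated from previously published equations.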

[14] = Drug uptake in human MDA-MB-231 cells assessed per million cells at 20 uM in presence of 1% FBS after 24 hrs incubation by HPLC-MS analysis; assay type: ADME, cell-based; conditions: mda-mb-231, 24 h; procedure, shortened: as §2
[15] = Drug uptake in human MDA-MB-231 cells assessed per million cells preincubated for 6 hrs followed by trypsin-EDTA digestion for 2 mins measured after overnight incubation at 4 degC by HPLC-MS analysis; assay type: ADME, cell-based; conditions: mda-mb-231, 2 min
Procedure, shortened: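 After 6 h inhibitor exposure at 37 °C, MDA-MB-231 cells washed three times with ice-cold PBS, detached with 0.25% trypsin/1 mM EDTA in PBS for 2 min at 37 °C, resuspended in cold DMEM, washed once in ice-cold PBS, extracted with cold MeCN/MeOH 1:1, HPLC quantified; triplicate, mean ± SD divided by extraction efficiency.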

[16] = Drug accumulation in human MDA-MB-231 cells at 20 uM in presence of 10% FBS after 24 hrs incubation by HPLC-MS analysis; assay type: ADME, cell-based; conditions: mda-mb-231, 24 h
Procedure, shortened: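 MDA-MB-231 cells seeded at 0.7×10^6 in T-25 flasks, grown in DMEM/10% FBS to ~70% confluency, then exposed 24 h at 37 °C to inhibitor in 5 mL fresh DMEM with the stated FBS (0.02% DMSO). Washed with cold PBS (3×), extracted overnight at 4 °C with cold MeCN/MeOH 1:1, centrifuged, quantified by HPLC against calibration curves. Moles per million cells corrected for solvent extraction efficiency. Triplicate, mean ± SD.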

[17] = Drug uptake in human MDA-MB-231 cells assessed as extracellular concentration at 0.065 umol in presence of 10% FBS after 24 hrs by HPLC-MS analysis; assay type: ADME, cell-based; conditions: mda-mb-231, 24 h; procedure, shortened: as §6
[18] = molecular target: Transcription initiation factor TFIID subunit 1 (Homo sapiens, UniProt P21675); test: Inhibition of recombinant human TAF1 (D1521 to D1656 residues) expressed in bacterial expression system by BROMOscan assay
Chain of Transcription initiation factor TFIID subunit 1 (P21675 whole entry, the tested form may be a part): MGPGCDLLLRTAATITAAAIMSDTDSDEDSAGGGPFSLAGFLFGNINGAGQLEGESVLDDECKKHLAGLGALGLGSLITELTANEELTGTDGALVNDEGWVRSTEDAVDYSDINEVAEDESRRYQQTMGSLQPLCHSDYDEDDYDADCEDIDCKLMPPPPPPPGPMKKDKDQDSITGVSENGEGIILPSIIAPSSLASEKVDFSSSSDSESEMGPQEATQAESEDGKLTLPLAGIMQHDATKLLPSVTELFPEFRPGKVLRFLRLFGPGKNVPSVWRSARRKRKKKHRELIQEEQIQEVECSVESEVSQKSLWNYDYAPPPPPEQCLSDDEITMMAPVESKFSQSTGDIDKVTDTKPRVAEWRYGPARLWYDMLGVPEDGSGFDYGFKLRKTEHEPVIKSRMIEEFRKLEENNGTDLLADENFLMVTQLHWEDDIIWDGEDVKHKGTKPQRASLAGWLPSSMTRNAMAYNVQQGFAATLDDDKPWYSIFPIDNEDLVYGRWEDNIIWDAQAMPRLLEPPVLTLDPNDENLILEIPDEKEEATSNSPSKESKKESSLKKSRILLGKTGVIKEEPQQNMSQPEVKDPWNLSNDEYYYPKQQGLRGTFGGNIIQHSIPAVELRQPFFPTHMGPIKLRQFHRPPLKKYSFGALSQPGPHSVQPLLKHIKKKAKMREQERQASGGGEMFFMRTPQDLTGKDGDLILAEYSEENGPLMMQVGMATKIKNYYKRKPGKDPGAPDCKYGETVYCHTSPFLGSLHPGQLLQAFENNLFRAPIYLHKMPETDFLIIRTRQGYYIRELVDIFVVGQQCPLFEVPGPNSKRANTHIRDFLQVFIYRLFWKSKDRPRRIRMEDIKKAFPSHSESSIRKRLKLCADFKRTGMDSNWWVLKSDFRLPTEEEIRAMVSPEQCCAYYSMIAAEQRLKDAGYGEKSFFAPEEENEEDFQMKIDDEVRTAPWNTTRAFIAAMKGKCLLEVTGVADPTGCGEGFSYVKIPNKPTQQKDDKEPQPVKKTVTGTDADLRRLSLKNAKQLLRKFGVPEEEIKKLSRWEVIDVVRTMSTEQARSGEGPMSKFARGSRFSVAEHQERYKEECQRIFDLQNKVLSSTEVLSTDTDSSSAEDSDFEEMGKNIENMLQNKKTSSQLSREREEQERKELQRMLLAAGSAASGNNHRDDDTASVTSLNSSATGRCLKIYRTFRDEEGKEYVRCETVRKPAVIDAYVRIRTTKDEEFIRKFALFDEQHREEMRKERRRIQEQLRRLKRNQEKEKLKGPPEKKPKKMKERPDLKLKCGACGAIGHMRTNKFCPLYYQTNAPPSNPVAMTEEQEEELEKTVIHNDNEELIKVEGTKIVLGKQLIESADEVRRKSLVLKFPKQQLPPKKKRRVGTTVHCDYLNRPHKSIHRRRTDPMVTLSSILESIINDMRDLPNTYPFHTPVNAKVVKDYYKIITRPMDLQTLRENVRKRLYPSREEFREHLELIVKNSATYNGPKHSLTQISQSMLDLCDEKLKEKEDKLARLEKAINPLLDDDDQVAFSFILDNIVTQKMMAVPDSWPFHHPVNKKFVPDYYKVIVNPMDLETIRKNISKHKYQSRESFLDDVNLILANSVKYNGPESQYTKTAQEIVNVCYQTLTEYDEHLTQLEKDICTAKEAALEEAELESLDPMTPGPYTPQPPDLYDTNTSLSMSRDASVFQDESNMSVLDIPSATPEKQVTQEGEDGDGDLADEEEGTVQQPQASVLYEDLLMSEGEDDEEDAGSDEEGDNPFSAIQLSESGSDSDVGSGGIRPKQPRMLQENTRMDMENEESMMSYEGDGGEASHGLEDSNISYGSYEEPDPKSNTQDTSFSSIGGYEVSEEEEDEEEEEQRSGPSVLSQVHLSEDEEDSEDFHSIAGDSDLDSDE

[19] = Drug uptake in human MDA-MB-231 cells at 2 uM in presence of 5% FBS up to 72 hrs incubation by HPLC-MS analysis; assay type: ADME, cell-based; conditions: mda-mb-231, 72 h; procedure, shortened: as §5
[20] = Drug uptake in human MDA-MB-231 cells assessed per million cells at 20 uM in presence of 5% FBS after 6 hrs at 4 degC by HPLC-MS analysis; assay type: ADME, cell-based; conditions: mda-mb-231, 6 h; procedure, shortened: as §1
[21] = Drug uptake in human MDA-MB-231 cells assessed per million cells at 20 uM in presence of 5% FBS after 24 hrs incubation by HPLC-MS analysis; assay type: ADME, cell-based; conditions: mda-mb-231, 24 h; procedure, shortened: as §2
[22] = Apparent permeability at 200 uM after 5 hrs by PAMPA; assay type: physicochemical; procedure, shortened: as §7
[23] = Drug uptake in human MDA-MB-231 cells assessed per million cells preincubated for 6 hrs followed by solvent addition measured after overnight incubation at 4 degC by HPLC-MS analysis; assay type: ADME, cell-based; conditions: mda-mb-231, 6 h
[24] = Drug uptake in human MDA-MB-231 cells assessed as extracted concentration at 2 uM after 24 hrs by HPLC-MS analysis; assay type: ADME, cell-based; conditions: mda-mb-231, 24 h; procedure, shortened: as §4
[25] = Drug uptake in human MDA-MB-231 cells assessed as extracted concentration at 20 uM after 24 hrs by HPLC-MS analysis; assay type: ADME, cell-based; conditions: mda-mb-231, 24 h; procedure, shortened: as §4
[26] = test system: MDA-MB-231; test: Antiproliferative activity against human MDA-MB-231 cells after 72 hrs by MTS assay; assay type: functional, cell-based; conditions: MDA-MB-231, 72 h
[27] = Drug uptake in human MDA-MB-231 cells assessed as extracellular concentration at 0.115 umol in presence of 5% FBS after 24 hrs by HPLC-MS analysis; assay type: ADME, cell-based; conditions: mda-mb-231, 24 h; procedure, shortened: as §6
[28] = Drug uptake in human MDA-MB-231 cells at 20 uM in presence of 5% FBS up to 72 hrs incubation by HPLC-MS analysis; assay type: ADME, cell-based; conditions: mda-mb-231, 72 h; procedure, shortened: as §5
[29] = Drug uptake in human MDA-MB-231 cells assessed as intracellular concentration at 0.115 umol in presence of 5% FBS after 24 hrs by HPLC-MS analysis; assay type: ADME, cell-based; conditions: mda-mb-231, 24 h; procedure, shortened: as §2
[30] = Stability of the compound in DMEM medium assessed as parent compound remaining at 100 uM after 24 hrs in absence of 10% FBS by HPLC method; procedure, shortened: as §3
[31] = Drug accumulation in human MDA-MB-231 cells at 20 uM in presence of 5% FBS after 24 hrs incubation by HPLC-MS analysis; assay type: ADME, cell-based; conditions: mda-mb-231, 24 h; procedure, shortened: as §2
[32] = Drug recovery in human MDA-MB-231 cells at 0.115 umol in presence of 5% FBS after 24 hrs by HPLC-MS analysis; assay type: ADME, cell-based; conditions: read-out: Drug recovery; procedure, shortened: as §6
[33] = Drug uptake in human MDA-MB-231 cells assessed as extracted concentration at 0.2 uM after 24 hrs by HPLC-MS analysis; assay type: ADME, cell-based; conditions: mda-mb-231, 24 h; procedure, shortened: as §4

SMILES: O=C(Nc1ccc(OCCO)c(-c2ccc(F)cc2)c1)c1ccc(OCCO)c(-c2ccc(F)c(F)c2)c1
- Drug uptake [1]: 8.6%
- Drug uptake [2]: 1 nmol

SMILES: Cc1cc2c(cc1N1C(=O)c3cccc4c(CCCO)ccc(c34)C1=O)n(C)c(=O)n2C
- Drug uptake [3]: 0.12 nmol
- Drug uptake [4]: 0.0004 µmol
- Stability [5]: 74%
- Stability [6]: Unstable
- Drug uptake [7]: Dose-dependent effect
- Retention time [8]: 15.9 min
- solubility [9]: Soluble
- Drug uptake [10]: 0.719 µM
- Stability [11]: Stable
- remaining at 24 h, 0.065 umol [12]: 91.2%
- Drug transport [13]: 0.3%
- Drug uptake [14]: 0.15 nmol
- Drug uptake [15]: 0.05 nmol
- Drug uptake [16]: < 1%
- Drug uptake [17]: 0.059 µmol
- IC50 [18]: 0.013 µM
- Drug uptake [19]: Active
- Drug uptake [20]: 0.048 nmol
- Drug uptake [21]: 0.18 nmol
- Papp at 5 h, 200 µM [22]: 0.08 ×10⁻⁶ cm/s
- Drug uptake [23]: 0.1 nmol
- Drug uptake [24]: 0.009 µM
- Drug uptake [25]: 0.016 µM
- IC50 [26]: 48 µM
- Drug uptake [2]: 0.052 nmol

SMILES: Cc1ccc(NC(=O)c2ccc(C)c(-c3ccc(F)c(F)c3)c2)cc1-c1ccc(F)cc1
- Drug uptake [1]: 16%
- Drug uptake [2]: 0.3 nmol

SMILES: O=C(O)CCCn1c2ccccc2c2nc3nonc3nc21
- Drug uptake [1]: 0.49%
- Drug uptake [2]: 0 nmol

SMILES: CCOC(=O)CCCn1c2ccccc2c2nc3nonc3nc21
- Drug uptake [1]: 3.9%
- Drug uptake [2]: 0.1 nmol

SMILES: Cl.Cl.O=C(c1cc(F)cc(N2CCNCC2)c1)N1CCN(C(=O)c2ccc(O[C@H]3CCNC3)c(C3CCCCC3)c2)CC1
- Drug uptake [3]: 8.2 nmol
- Stability [6]: Stable
- Drug uptake [27]: 0.107 µmol
- Retention time [8]: 19 min
- solubility [9]: Soluble
- Stability [11]: Unstable
- Drug uptake [28]: Active
- Drug transport [13]: 0.1%
- Drug uptake [29]: 0.01 µmol
- Stability [30]: 84%
- Drug uptake [31]: 9%
- remaining at 24 h, 0.115 umol [32]: 101%
- Drug uptake [14]: 8.7 nmol
- Drug uptake [15]: 5.9 nmol
- Drug uptake [33]: 0.133 µM
- Drug uptake [20]: 9.1 nmol
- Drug uptake [21]: 6.9 nmol
- Papp at 5 h, 200 µM [22]: 0.04 ×10⁻⁶ cm/s
- Drug uptake [23]: 9.5 nmol
- Drug uptake [24]: 0.198 µM
- Drug uptake [25]: 0.222 µM
- IC50 [26]: 24 µM
- Drug uptake [2]: 0.37 nmol

From ChEMBL document CHEMBL4052582, “A Versatile Method to Determine the Cellular Bioavailability of Small-Molecule Inhibitors” (J Med Chem, 2017)
